Experimental data published in ChEMBL document CHEMBL1151929, “Synthesis and antiviral activity evaluation of acyclic 2'-azanucleosides bearing a phosphonomethoxy function in the side chain” (Bioorg Med Chem, 2009).
The source made the active and inactive calls.

Key:
Type in all cases: functional, organism-based
[1] = system: Sindbis virus; experiment: Antiviral activity against Sindbis virus infected in african green monkey Vero cells assessed as reduction of virus-induced cytopathic effect at 10 to 100 ug/ml
How it was run: (§1)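 Confluent cell monolayers in 96-well plates inoculated with 100 CCID50 of virus; 1–2 h adsorption, residual virus removed, then incubated with varying compound concentrations. CPE scored visually once complete in untreated infected controls; EC50 = concentration reducing virus-induced cytopathicity by 50%. Highest subtoxic concentrations tested 10–100 μg/mL.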

[2] = system: Human alphaherpesvirus 3; experiment: Antiviral activity against Varicella Zoster virus Oka infected in HEL cells assessed as reduction in viral plaque formation at 10 to 100 ug/ml
[3] = system: Human betaherpesvirus 5; experiment: Antiviral activity against HCMV Davis infected in HEL cells assessed as reduction of virus plaque formation at 10 to 100 ug/ml
How it was run: (§2)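 HEL fibroblasts in 96-well plates infected with 100 PFU HCMV; 1–2 h adsorption, residual virus removed, incubation with varying compound concentrations. EC50 taken as concentration reducing viral plaque formation by 50%. Highest subtoxic concentrations 10–100 μg/mL.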

[4] = system: Human alphaherpesvirus 1; experiment: Antiviral activity against acyclovir-resistant thymidine kinase-deficient HSV1 KOS infected in HEL cells assessed as reduction of virus-induced cytopathic effect at 10 to 100 ug/ml
[5] = system: Felid alphaherpesvirus 1; experiment: Antiviral activity against Feline herpesvirus infected in cat CRFK cells assessed as effect on cell viability at 10 to 100 ug/ml by MTS assay
How it was run: (§3)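 CRFK feline kidney cells, confluent in 96-well plates, infected with 100 CCID50; after 1–2 h adsorption, inoculum removed and cultures kept with varying compound concentrations until CPE complete in untreated virus controls. Cell viability read by colorimetric formazan-based MTS assay; EC50 = concentration reducing virus-induced cytopathicity by 50%. Top subtoxic concentrations 10–100 μg/mL.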

[6] = system: Mammalian orthoreovirus 1; experiment: Antiviral activity against Reovirus 1 infected in african green monkey Vero cells assessed as reduction of virus-induced cytopathic effect at 10 to 100 ug/ml; how it was run: as §1
[7] = system: Human betaherpesvirus 5; experiment: Antiviral activity against HCMV AD169 infected in HEL cells assessed as reduction of virus plaque formation at 10 to 100 ug/ml; how it was run: as §2
[8] = system: Respiratory syncytial virus; experiment: Antiviral activity against RSV Long infected in human HeLa cells assessed as reduction of virus-induced cytopathic effect at 10 to 100 ug/ml; how it was run: as §1
[9] = system: Human alphaherpesvirus 1; experiment: Antiviral activity against HSV1 KOS infected in HEL cells assessed as reduction of virus-induced cytopathic effect at 10 to 100 ug/ml
[10] = system: Feline coronavirus; experiment: Antiviral activity against Feline coronavirus infected in cat CRFK cells assessed as effect on cell viability at 10 to 100 ug/ml by MTS assay; how it was run: as §3
[11] = system: Human alphaherpesvirus 2; experiment: Antiviral activity against HSV2 G infected in HEL cells assessed as reduction of virus-induced cytopathic effect at 10 to 100 ug/ml; settings: strain G
[12] = system: Vesicular stomatitis virus; experiment: Antiviral activity against VSV infected in HEL cells assessed as reduction of virus-induced cytopathic effect at 10 to 100 ug/ml
[13] = system: Human respirovirus 3; experiment: Antiviral activity against Parainfluenza virus 3 infected in african green monkey Vero cells assessed as reduction of virus-induced cytopathic effect at 10 to 100 ug/ml; how it was run: as §1
[14] = system: Vesicular stomatitis virus; experiment: Antiviral activity against VSV infected in human HeLa cells assessed as reduction of virus-induced cytopathic effect at 10 to 100 ug/ml
How it was run: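 Confluent HeLa cell cultures were inoculated with 100 CCID50 of VSV and allowed to adsorb for 1–2 h. Unbound virus was removed and cultures were incubated with varying compound concentrations. CPE was scored visually when complete in untreated infected controls. EC50 is the concentration reducing CPE by 50%.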

[15] = system: Coxsackievirus B4; experiment: Antiviral activity against Coxsackievirus B4 infected in human HeLa cells assessed as reduction of virus-induced cytopathic effect at 10 to 100 ug/ml; how it was run: as §1
[16] = system: Human alphaherpesvirus 3; experiment: Antiviral activity against thymidine kinase-deficient Varicella Zoster virus 07/1 infected in HEL cells assessed as reduction in viral plaque formation at 10 to 100 ug/ml
[17] = system: Coxsackievirus B4; experiment: Antiviral activity against Coxsackievirus B4 infected in african green monkey Vero cells assessed as reduction of virus-induced cytopathic effect at 10 to 100 ug/ml; how it was run: as §1
[18] = system: Punta Toro virus; experiment: Antiviral activity against Punta Toro virus infected in african green monkey Vero cells assessed as reduction of virus-induced cytopathic effect at 10 to 100 ug/ml; how it was run: as §1
[19] = system: Vaccinia virus; experiment: Antiviral activity against Vaccinia virus Lederle infected in HEL cells assessed as reduction of virus-induced cytopathic effect at 10 to 100 ug/ml; settings: Orthopoxvirus vaccinia

Measured: Activity

Cc1ccc(S(=O)(=O)N(CCOCP(=O)(O)O)Cn2ccc(=O)[nH]c2=O)cc1
inactive: all assays above

Cc1ccc(S(=O)(=O)N(CCOCP(=O)(O)O)Cn2cc(F)c(=O)[nH]c2=O)cc1
inactive: all assays above

Cc1ccc(S(=O)(=O)N(CCOCP(=O)(O)O)Cn2ccc(N)nc2=O)cc1
inactive: all assays above

Cc1ccc(S(=O)(=O)N(CCOCP(=O)(O)O)Cn2cc(C)c(=O)[nH]c2=O)cc1
inactive: all assays above
